# PLCb3 inh: inhibitors of human phospholipase C beta3; Q01970; Purified PLC-beta3, fluorogenic substrate, fluorescence; inhibition, % at 12.2 µM; hit rate 0.18% among 370,000; AID 720704; in the data active means inhibition above about 11%;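 further: 0% = median of compound wells on plate and 100% = full blocker control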
# Target sequence (Q01970 whole entry, looked up): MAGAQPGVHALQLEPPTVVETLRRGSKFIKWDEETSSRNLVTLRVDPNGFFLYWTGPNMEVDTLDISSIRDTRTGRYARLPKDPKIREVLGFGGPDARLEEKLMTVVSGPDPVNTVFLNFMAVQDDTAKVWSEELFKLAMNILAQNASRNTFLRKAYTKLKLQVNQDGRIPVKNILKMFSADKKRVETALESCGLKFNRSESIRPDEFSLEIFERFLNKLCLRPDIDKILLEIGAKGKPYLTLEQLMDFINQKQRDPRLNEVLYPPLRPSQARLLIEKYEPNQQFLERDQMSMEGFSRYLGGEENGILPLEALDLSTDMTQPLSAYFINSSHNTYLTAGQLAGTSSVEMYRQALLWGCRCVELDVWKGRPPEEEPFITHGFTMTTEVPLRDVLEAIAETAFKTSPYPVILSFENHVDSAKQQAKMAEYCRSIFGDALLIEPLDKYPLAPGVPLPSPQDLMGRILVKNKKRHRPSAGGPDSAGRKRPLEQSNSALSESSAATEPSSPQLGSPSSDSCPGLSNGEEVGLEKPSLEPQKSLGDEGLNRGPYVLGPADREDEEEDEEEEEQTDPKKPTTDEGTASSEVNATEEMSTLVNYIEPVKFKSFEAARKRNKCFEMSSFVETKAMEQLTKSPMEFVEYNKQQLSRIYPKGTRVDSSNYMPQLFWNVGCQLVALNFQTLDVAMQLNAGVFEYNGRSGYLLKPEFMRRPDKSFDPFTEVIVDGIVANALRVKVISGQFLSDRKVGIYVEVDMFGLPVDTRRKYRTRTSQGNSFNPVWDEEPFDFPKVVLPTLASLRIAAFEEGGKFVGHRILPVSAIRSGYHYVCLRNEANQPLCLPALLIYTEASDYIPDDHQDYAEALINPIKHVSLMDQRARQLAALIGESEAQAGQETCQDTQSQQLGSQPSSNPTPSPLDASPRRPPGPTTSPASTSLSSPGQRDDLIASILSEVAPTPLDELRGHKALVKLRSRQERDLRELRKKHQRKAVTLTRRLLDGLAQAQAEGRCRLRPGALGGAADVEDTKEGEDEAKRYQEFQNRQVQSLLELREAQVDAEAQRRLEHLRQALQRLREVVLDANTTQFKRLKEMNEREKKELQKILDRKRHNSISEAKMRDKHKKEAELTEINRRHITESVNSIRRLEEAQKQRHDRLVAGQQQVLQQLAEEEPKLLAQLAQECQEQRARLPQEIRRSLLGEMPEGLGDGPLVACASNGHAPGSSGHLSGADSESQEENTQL
# TbMetRS inhib: blocks T. brucei methionyl-tRNA synthetase activity. purified T. brucei MetRS, ATP depletion, Kinase-Glo luminescence. hit rate 0.4% among 360,000. inhibition, % at 11.9 µM. AID 624268;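 active means inhibition above a per-plate cutoff of the control wells' mean inhibition plus 3 SD, cut at about 5.5% in these data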;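 further: 0% = DMSO wells median and 100% = median of wells with control inhibitor compound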
#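 Test system: purified T. brucei MetRS enzyme. Also added: ATP, methionine and E. coli bulk tRNA substrates. Compound: 11.9 µM single point. Schedule: 15 min enzyme-compound preincubation, 2 h reaction, 10 min detection, 25 °C. Signal: luciferase luminescence of residual ATP, Kinase-Glo. Evaluation: percent inhibition versus plate control medians. Controls: DMSO wells, low control.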
# HGIII-sPLA2 inh: Blocks human group III sPLA2 activity | Q9NZ20 | QFRET BODIPY PC-A2 liposome hydrolysis, fluorescence | inhibition, % at 12.2 µM | hit rate 0.56% among 370,000;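 active means inhibition above mean plus 3 SD of compounds lying within the high and low control bounds, cut at about 19% in these data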;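 further: 0% = median of test compound wells and 100% = no enzyme DMSO wells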
# PLC-gamma1 inh: PLC-gamma1 (human) inhibition, primary screen; AID 720700; P19174; inhibition, % at 12.2 µM; purified PLC-gamma1, fluorogenic substrate, fluorescence; hit rate 0.84% among 370,000
# PLCg1 ctr: PLC-gamma1 inhibition, counter-screen for PLC-beta3 hits; shares compounds with PLC-gamma1 inh; purified PLC-gamma1, fluorogenic substrate, fluorescence; inhibition, % at 12.3 µM; hit rate 3.1% among 3,300
# PLCb3 confirm: confirmation of human PLC-beta3 inhibitors; shares compounds with PLC-gamma1 inh; purified PLC-beta3, fluorogenic substrate fluorescence; inhibition, % at 12.3 µM; hit rate 1% among 3,300; in the data active means inhibition above about 11%
# * hit, by the source's call; . = not tested or not shown. Rows were chosen to be rich in hits. Some 1.9% of all compounds tested hit in one or more screens of this group. Unless noted, no stated cut-off is given here; in the data, active means inhibition above about 9.5%; inactive means the rest.
SMILES,PLCb3 inh,TbMetRS inhib,HGIII-sPLA2 inh,PLC-gamma1 inh,PLCg1 ctr,PLCb3 confirm
CCc1nc(SCC(=O)NCc2ccc(F)cc2)c2c(=O)n(C)c(=O)n(C)c2n1,2.9,-0.2,-0.1,46.3*,-8.6,-3.8
O=C(N[C@H](C(=O)N1CCC[C@H]1C(=O)NCc1ccccc1)c1ccccc1)c1ccc(Cl)cc1Cl,0.3,.,-3.0,1.0,.,.
COc1ccc(/C=N/NS(=O)(=O)c2ccc(C)cc2)cc1OC(=O)c1ccccc1,-0.9,0.0,-30.0,10.9*,-3.3,-0.7
OCc1nc2ccccc2n1Cc1ccc(Cl)cc1,1.4,-0.3,2.4,10.2*,-10.2,-4.7
CC1(C)Cc2nc(Cl)c(C(N)=O)cc2CO1,-1.4,-0.6,5.6,10.2*,-3.3,0.7
Nc1nc(SCC(=O)Nc2ccccc2Oc2ccccc2)n[nH]1,11.7*,-1.1,-7.0,8.0,-6.2,-4.7
COCCCNc1nc2c(c(=O)n(Cc3ccc(Cl)cc3)c(=O)n2C)n1C,-8.0,-0.7,4.5,1.2,.,.
CN1CCC(NCCC(c2ccc(F)cc2)c2ccc(Cl)cc2)CC1 (stereo not given),3.8,-1.1,-7.1,10.0*,-5.0,0.7
COCC(=O)N(Cc1cc2cc(C)ccc2[nH]c1=O)c1ccc(C)c(C)c1,-9.1,0.5,-6.8,-4.7,.,.
O=C(N[C@H](C(=O)N1CCC[C@H]1C(=O)NC1CCCC1)C1CCCCC1)C1CCCC1,3.9,.,0.9,2.5,.,.
CC(C)c1[nH]nc2c1C(c1ccc(Br)cc1)NC2=O (stereo not given),5.8,.,3.0,2.4,.,.
CC(C)(C)c1cc(=O)n(-c2ccccc2)[nH]1,8.8,3.3,-2.3,27.6*,7.0,2.2
CC(=O)N1CCN(c2ccc(N3CCN(Cc4ccccc4)[C@H](C)C3)c(C)c2)[C@@H](C)C1,2.7,.,12.1,7.0,.,.
O=C(Nc1nn[nH]n1)C12CC3CC(CC(C3)C1)C2,2.9,-0.3,4.0,10.4*,-3.9,1.4
Cc1cc(C)cc(C(=O)OCCN2CCN(C3CN(Cc4cn(Cc5ccccc5F)nn4)S(=O)(=O)C3)CC2)c1 (stereo not given),-5.8,.,1.5,-1.3,.,.
COc1ccc(C(=O)N2CCN(C3CCC(c4ccccc4)CC3)CC2)cc1OC (stereo not given),5.2,0.7,-10.2,14.8*,-12.5,-2.1
O=C(NCCNC(=O)C(F)(F)F)c1ccncc1,3.3,-1.0,3.9,3.2,.,.
COC1CCN(C(=O)c2ccc(OC3CCN(Cc4ccccn4)CC3)cc2)CC1,-11.9,-0.3,9.7,10.1*,-3.6,0.0
COc1ccc(NC(=O)c2cc(C3CCCCN3C(=O)c3cc(F)ccc3C)on2)c(C)c1 (stereo not given),3.2,-0.1,1.9,9.7*,-4.1,-3.2
COc1ccc(C(=O)Nc2ccc3c(c2)nc(CN2CCN(C(C)=O)CC2)n3C)cc1,11.4*,-0.5,3.1,8.1,0.5,-0.9
CCCNC(=O)COC(=O)c1ccc(OCC(=O)Nc2ccccc2OC)c(OC)c1,3.2,-0.2,4.6,0.3,.,.
Cn1c(NCCCN2CCOCC2)nc2c1c(=O)n(Cc1ccc(Cl)cc1Cl)c(=O)n2C,3.0,-0.1,-3.6,12.1*,-12.8,-2.7
CC1CC2(CCCCC2)Nc2ccc3ccccc3c21 (stereo not given),-28.5,-0.9,4.0,-21.9,.,.
COc1ccccc1COCC(O)CN1CCN(S(=O)(=O)c2cccc(F)c2)CC1 (stereo not given),0.1,-0.2,-5.7,14.9*,-1.9,1.5
Cc1ccccc1CN1[C@@H](C)[C@H](c2ccccc2)Oc2cccc(N3CCCC(C)C3)c2S1(=O)=O (stereo not given in full),2.4,.,1.5,1.1,.,.
SMILES,PLCb3 inh,TbMetRS inhib,HGIII-sPLA2 inh,PLC-gamma1 inh,PLCg1 ctr,PLCb3 confirm
Cc1ccc(C)c(SCC(=O)NC(=O)NCc2ccccc2)c1,-4.2,-0.1,12.9,3.5,.,.
Brc1ccc(-c2ccc(/C=N/Nc3nncc(-c4ccccc4)n3)o2)cc1,-1.0,-1.4,5.4,0.7,.,.
COc1ccc(/C=N/Nc2nnc(Cc3ccc(OC)c(OC)c3)c(=O)[nH]2)cc1,8.7,-0.9,4.3,13.8*,-1.4,-4.1
CCC[C@H]1[C@@H](OC(=O)NCc2ccc(Cl)c(Cl)c2)CC[C@@]23CCCN2C(=O)CCC[C@@H]13,-3.6,.,2.3,2.5,.,.
O=C(C(=O)N1CCC(CNS(=O)(=O)c2cc(C(F)(F)F)cc(C(F)(F)F)c2)CC1)c1cc2ccccc2o1,0.1,.,14.4,-0.8,.,.
CN(C)S(=O)(=O)c1ccc(NC(=O)/C=C/c2ccccc2Cl)cc1,-3.9,-2.7,-22.3,4.0,.,.
CC1(C(=O)NCCC(F)(F)F)Cc2c(-c3cccc(C(N)=O)c3)ccnc2O1 (stereo not given),0.1,-0.1,0.2,6.2,.,.
COc1ccc(C2C(C(=O)Nc3cc(OC)c(OC)c(OC)c3)CCC(=O)N2c2ccc(OC)cc2)cc1 (stereo not given),-1.5,.,-3.0,-1.1,.,.
O=[N+]([O-])c1cccc(-c2c(-c3ccccc3)ncc3ccc(F)cc23)c1,11.3*,-0.1,12.5,5.9,-2.0,-2.3
CCOC(=O)C1CSCCS(=O)(=O)N1Cc1ccc(C)cc1 (stereo not given),3.8,.,2.4,2.2,.,.
CN1C(=O)CSC1=NC12CC3CC(CC(C3)C1)C2,4.3,0.1,1.0,10.7*,-10.2,-3.4
CC(=O)Nc1ccc(NC(=O)C2CCCN(C(=O)c3ccc(Cl)cc3)C2)cc1 (stereo not given),6.3,-1.0,3.6,12.0*,-2.0,0.0
O=C(NCCOc1ccccc1)c1ccc2c(c1)OCO2,3.5,-0.3,0.2,12.9*,0.5,-3.2
COC(=O)N1CCC[C@H]1c1cccc2[nH]cc(C)c12,-5.7,.,-7.8,-1.4,.,.
CN(C(=O)COC(=O)c1ccc2ccccc2n1)C1CCCCC1,4.3,-0.1,4.9,10.4*,-5.4,-0.9
O=C(Nc1ccc2c(c1)OCO2)c1cccc(S(=O)(=O)N2CCCC2)c1,11.1*,-0.6,0.6,6.1,-3.9,0.6
CCc1ccccc1NC(=O)CN(C)C(=O)COC(=O)c1cccnc1Cl,-1.0,-0.3,-2.9,10.5*,-5.7,-0.2
O=C(NCCc1ccccc1)Nc1cccc(Cl)c1,3.9,0.2,6.8,0.4,.,.
CCn1c2c(c(C)cc1=O)C(=O)CC(C)(C)C2,-0.8,0.5,13.2,0.3,.,.
O=S1(=O)c2ccc(Br)cc2OC[C@@H](Cc2ccccc2)N1Cc1cn(CC2CCCCC2)nn1,4.2,.,17.7,10.3*,-4.1,-0.6
CCOC(=O)CN(C(=O)Cn1nnc(-c2ccc(C)cc2)n1)C(CC)C(=O)NC1CCCC1 (stereo not given),6.2,-0.4,-3.6,12.7*,-1.1,-7.8
COC(=O)[C@]12C[C@H](CC(=O)NCCCN3CCCC3=O)C(=O)N(CCc3ccc(OC)c(OC)c3)C1=C[C@H](C1CCCC1)O[C@@H]2C,1.7,.,0.2,-0.6,.,.
Cc1c[nH]c2cccc(-c3ccc(Cl)cc3Cl)c12,0.4,.,-38.8,-0.5,.,.
COc1ccc(/C=C2/C(=O)N(c3ccccc3)N=C2C)cc1,.,0.6,.,.,.,.
CCN(C(=O)Cn1cnc2c(nc3n2CCCCC3)c1=O)c1cccc(Cl)c1,0.2,0.9,7.9,11.7*,-7.0,-5.5
Cc1ccc(-c2c(NC(=O)c3ccccc3)nc3ncccn23)cc1,-402.0,.,9.9,-316.4,.,.
COc1ccc(CN(C)CC(=O)Nc2ccc(Cl)cc2C(F)(F)F)c(OC)c1,-0.6,-0.3,12.3,12.6*,-1.8,1.5

# Screening data deposited in PubChem BioAssay by The Scripps Research Institute Molecular Screening Center.
